Measured values gathered from unrelated publications.
Protocols differ between the studies behind these lines.
PIK3CA E545K: Phosphatidylinositol 4,5-bisphosphate 3-kinase catalytic subunit alpha isoform (PIK3CA, Homo sapiens, UniProt P42336, E545K)
PIK3CA: Phosphatidylinositol 4,5-bisphosphate 3-kinase catalytic subunit alpha isoform (PIK3CA, Homo sapiens, UniProt P42336)
PIK3CA C420R: Phosphatidylinositol 4,5-bisphosphate 3-kinase catalytic subunit alpha isoform (PIK3CA, Homo sapiens, UniProt P42336, C420R)
PIK3CA E542K: Phosphatidylinositol 4,5-bisphosphate 3-kinase catalytic subunit alpha isoform (PIK3CA, Homo sapiens, UniProt P42336, E542K)
PIK3CA M1043I: Phosphatidylinositol 4,5-bisphosphate 3-kinase catalytic subunit alpha isoform (PIK3CA, Homo sapiens, UniProt P42336, M1043I)
PIK3CA I800L: Phosphatidylinositol 4,5-bisphosphate 3-kinase catalytic subunit alpha isoform (PIK3CA, Homo sapiens, UniProt P42336, I800L)
PIK3CA H1047Y: Phosphatidylinositol 4,5-bisphosphate 3-kinase catalytic subunit alpha isoform (PIK3CA, Homo sapiens, UniProt P42336, H1047Y)

SMILES | target | test | conditions | measurement | value
CN(C)c1ncnc(-c2ccc3nc(Nc4cc(CN5CCN(C(=O)CC(F)(F)F)CC5)ccn4)[nH]c3c2)c1Cl | PIK3CA E545K | cell-free assay, competition with immobilised ligand | 1 µM | remaining binding | 76%
CS(=O)(=O)Nc1cc(-c2ccc3ncnc(Nc4ccc(F)c(Cl)c4)c3c2)cnc1Cl | PIK3CA | enzyme activity, inhibitor, FRET | 10 µM | inhibition | 90 to 100%
c1cnn2ncc(-c3ccnc(N4CCC45COC5)n3)c2c1 | PIK3CA C420R | binding | 1 µM | remaining binding | 71%
CC(=O)Oc1ccc(-c2coc3c4c(c(CC=C(C)C)c(OC(C)=O)c3c2=O)OC(C)(C)C=C4)cc1OC(C)=O | PIK3CA E545K | enzyme activity, inhibitor, ADP detection | 10 µM | remaining activity | 37.6%
Cc1ccc(C(=O)Nc2ccc(CN3CCN(C)CC3)c(C(F)(F)F)c2)cc1C#Cc1cnc2cccnn12 | PIK3CA E545K | enzyme activity, inhibitor | 23.5 nM | remaining activity | 88%
C=CC(=O)N1CCC(C(=O)N(C)CCCC(=O)N2CCN(c3nc(-c4cnc(N)nc4C(F)F)nc(N4CCOCC4)n3)CC2)CC1 | PIK3CA | cell-free assay, TR-FRET | – | kinact | 0.000406 s⁻¹
O=c1nc(-c2ccccn2)sc2ccccc12 | PIK3CA E542K | cell-free assay, competition with immobilised ligand | 1 µM | remaining binding | 89%
Cc1ccc(C(=O)NCc2ccsc2)cc1C#Cc1cn(C(C)C)c2ncnc(N)c12 | Phosphatidylinositol 4,5-bisphosphate 3-kinase catalytic subunit alpha isoform, with p85 (PIK3CA, Homo sapiens, UniProt P42336) | enzyme activity, inhibitor | 1 µM | activity vs control | 97%
Nc1ncnc2occ(-c3ccc(NC(=O)Nc4cc(C(F)(F)F)ccc4F)cc3)c12 | PIK3CA M1043I | cell-free assay, inhibitor | 20 µM | remaining signal | 100%
O=C(CSc1nc2nccnc2c(=O)n1CCc1ccccc1)Nc1ccccc1 | PIK3CA | enzyme activity, inhibitor | 10 µM | inhibition | < 20%
Cc1cnn2ncc(-c3ccnc(N(C)C)n3)c2c1 | PIK3CA I800L | binding | 1 µM | remaining binding | 100%
C=CC(=O)NCCCCC(=O)N1CCN(c2nc(-c3cnc(N)nc3C(F)F)nc(N3CCOCC3)n2)CC1 | PIK3CA | ligand displacement, TR-FRET | – | kinact | 9.6e-05 s⁻¹
CN(C)c1nccc(-c2cnc3ncccn23)n1 | PIK3CA C420R | binding | 1 µM | remaining binding | 58%
O=C(O)[C@@H]1[C@@H](Cn2nnc3ccccc3c2=O)CC[C@H]1C(=O)c1ccc(OCCC2CCOCC2)cc1 | PIK3CA | cell-free assay, competition with immobilised ligand | 1 µM | remaining binding | 100%
COc1cccc2c(NCc3ccccc3)nc(-n3c(N)nc4ccccc43)nc12 | PIK3CA | target engagement in cells, inhibitor, chemoproteomics | 20 mM | inhibition | 5.6%
Nc1cnc(N2CCc3cc(S(=O)(=O)Nc4c(F)cc(Cl)cc4F)cc(N4CCCC4=O)c32)nc1 | PIK3CA H1047Y | cell-free assay, competition with immobilised ligand | 1 µM | remaining binding | 100%
CC(C)=CC(=O)CCCC(=O)N1CCN(c2nc(-c3cnc(N)nc3C(F)F)nc(N3CCOCC3)n2)CC1 | PIK3CA | ligand displacement, TR-FRET | – | kinact/KI | 3210 M⁻¹ s⁻¹
COc1cccc(CNC(=O)c2nc3scc(COCc4ccc(C(=O)O)cc4)c3c(=O)[nH]2)c1 | PIK3CA I800L | cell-free assay, competition with immobilised ligand | 1 µM | remaining binding | 77.2%
C[C@@H]1CCN(c2nccc(-c3cnn4ncccc34)n2)C1 | PIK3CA | binding | 1 µM | remaining binding | 100%
Cc1c[nH]c2nccc(Oc3c(F)cc(Nc4cc(Cl)nc(N)n4)cc3F)c12 | PIK3CA H1047Y | cell-free assay, competition with immobilised ligand | 0.1 µM | remaining binding | 83%
F[C@@H]1CCN(c2nccc(-c3cnn4ncccc34)n2)C1 | PIK3CA M1043I | binding | 1 µM | remaining binding | 100%
CC(C)(O)c1cncc(-c2nc3ccc(F)cc3n2C2CC2)c1 | PIK3CA M1043I | cell-free assay, competition with immobilised ligand | 1 µM | remaining binding | 100%
N[C@@H]1CCN(c2nccc(-c3cnn4ncccc34)n2)C1 | PIK3CA E542K | binding | 1 µM | remaining binding | 80%
CCCOc1ccc([C@@H]2[C@@H](C(=O)O)[C@H](c3ccc4c(c3)OCO4)CN2CC(=O)Nc2c(CC)cccc2CC)cc1 | Phosphatidylinositol 4,5-bisphosphate 3-kinase catalytic subunit alpha isoform (PIK3CA, Homo sapiens, UniProt P42336, E545A) | cell-free assay, competition with immobilised ligand | 1 µM | remaining binding | 92%
C=CC(=O)N(C)CCCCC(=O)N1CCN(c2nc(-c3cnc(N)nc3C(F)F)nc(N3CCOCC3)n2)CC1 | PIK3CA | ligand displacement, TR-FRET | – | kinact | 0.000127 s⁻¹
